Bioassay records: PubChem, several laboratories
PolyA inh – polyadenylation inhibitors in yeast reporter cells, primary screen, luminescence, S. cerevisiae | S. cerevisiae SKY197-pL101 polyadenylation reporter, beta-gal luminescence; efflux-impaired pdr1/pdr3 knockout yeast; score 100 = 6 SD above DMSO | activity score, % at 12 µM | 300,000 compounds, 0.02% hits;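 active means lowest replicate activity score at least 50, where 100 means six control SD above control mean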;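 further: yeast exposed to compound for 9 h at 30 °C; higher score means more reporter readthrough which indicates perturbed polyadenylation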
Hsp70 act – Hsp70 transcriptional activators, primary screen, cell-based, HeLa, Hsp70 promoter luciferase, luminescence, 10 µM; HeLa Hsp70 promoter luciferase reporter; scaled: vehicle 0, proteasome-inhibitor control 100%; activation, % at 10 µM; 200,000 compounds, 0.04% hits;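 active means activation above the mean across all tested compounds plus 3 SD, cutoff set per campaign, cut at about 5.5% in these data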;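 further: 100% = MG132 at 30 µM as the positive control and 0% = DMSO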
STAT3 act-1 – IL-6 driven STAT3 reporter potentiators, primary screen, U3A cells, luciferase, luminescence, MLSCN library. 190,000 compounds, 0.91% hits. IL-6 STAT3-luciferase reporter; 100% = signal with IL-6 EC80 alone. activation (% of control), % at 5.6 µM. AID 871, 2007;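 active means activation above the screen-wide mean of compound activation plus 3 SD, cut at about 130% in these data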;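 further: 0% = background luminescence of wells with medium and substrate only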
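Material: STAT3-luciferase reporter U3A cells; Probe or stimulus: IL-6 (33 ng/mL); Incubation: compound pre-incubation 1 h before IL-6, then 6 h stimulation at 37 °C; Technique: luminescence from STAT3-driven luciferase reporter; Evaluation: % activation versus median of IL-6-stimulated wells; Controls: IL-6-only high control.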
PERK inh – block of dimerizer-induced PERK translation repression, primary screen, PERK inhibitor project, CHO PERK-DD cells, SEAP luminescence, HTS | Eukaryotic translation initiation factor 2-alpha kinase 3 (Homo sapiens), Q9NZJ5 | CHO PERK-DD fusion, SEAP luminescence translation reporter | inhibition, % at 5.6 µM | 220,000 compounds, 0.17% hits;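 active means inhibition above the mean inhibition of all tested compounds plus 3 SD, set separately per screening campaign, cut at about 2.9% in these data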;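 further: PERK kinase domain activated by AP20187 dimerizer at 100 nM; 0% = DMSO with dimerizer and 100% = rapamycin at 8.4 µM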
AHR activator – AHR activators, primary screen, cell-based, luminescence, luciferase reporter, human; 320,000 compounds, 2.5% hits; Aryl hydrocarbon receptor (Homo sapiens), P35869; AHR-responsive luciferase reporter cells; activation, % at 5 µM; in the data active means activation above about 47%;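 further: 0% = vehicle wells and 100% = reference agonist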
HSF1 inhib – HSF1 inhibitors in luciferase reporter cells, primary screen, cell-based, NIH3T3, luminescence | NIH3T3-HGL HSE-luciferase, MG132-induced, luminescence 8 h; active compounds read low | activity change, negative = inhibition, % at 7.5 µM (by protocol) | 300,000 compounds, 0.77% hits | AID 2098, 2009;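 active means more than half of replicate wells show activity change below -50%, luminescence cut by over half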;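 further: luciferase reports HSF-1 transcriptional activity via heat shock element; 0% = median of DMSO wells and -100% = zero luminescence signal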
STAT3 act-2 – STAT3 reporter potentiators, retest of hits, confirmation, U3A cells, luciferase, luminescence; AID 1267, 2008; shares compounds with STAT3 act-1; potentiation (% of control), % at 5.7 µM; 1,200 compounds, 64% hits; IL-6 potentiation; U3A cells lack STAT1; 100 means same as IL-6 alone;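 active means percent activation of the STAT3 luciferase reporter above a set limit taken from the earlier primary screen, cut at about 130% in these data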;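 further: 0% = background signal of medium plus substrate and 100% = median of IL-6 with DMSO wells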
NFkB act STAT3ct – NF-kB reporter activators in human cells, counter-screen for STAT3 activator project | 1,200 compounds, 11% hits | NF-kappaB reporter activation | activation (% of control), % at 5.7 µM | shares compounds with STAT3 act-1 | AID 1309, 2008; in the data active means activation above about 120%;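 further: reporter induced by TNF-alpha stimulation; 100% = median of stimulated DMSO wells and 0% = no signal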
STAT1 act STAT3c – STAT1 reporter activators, IFN-gamma induced, counter-screen for STAT3 activator project, cell-based, NIH 3T3, luciferase luminescence | 1,200 compounds, 13% hits | NIH 3T3 STAT1-luciferase reporter | shares compounds with STAT3 act-1 | AID 1318, 2008 | activation (% of control), % at 5.7 µM;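 active means activation above the solvent-only control well mean plus 3 SD, set per screening run, cut at about 120% in these data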;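 further: 100% = IFN-gamma with DMSO median signal so 100% means no change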
Hsp70 act DR – Hsp70 transcriptional activators, dose response, cell-based, HeLa, Hsp70 promoter luciferase, luminescence, triplicate. calls only at 99 µM. 70 compounds, 10% hits. HeLa hsp70.1pr-luc reporter. shares compounds with Hsp70 act;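 active means over 50% activation at some tested dose; inactive means under 50% activation at every tested dose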
AHR act cf – AHR activators, confirmation, cell-based, luminescence, luciferase reporter, human | AID 2845, 2010 | shares compounds with AHR activator | activation, % at 9 µM | human cells, AHR-responsive luciferase reporter | 2,300 compounds, 87% hits; in the data active means activation above about 49%;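 further: HepG2 hepatoma cells carrying a DRE-driven firefly luciferase reporter; 0% = vehicle wells and 100% = reference agonist wells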
PXR act counter – human PXR activators, counter-screen for AHR activator project, cell-based, luciferase luminescence. shares compounds with AHR activator. cell-based PXR reporter. activation, % at 11.6 µM. 2,300 compounds, 88% hits. AID 434939, 2010; in the data active means activation above about 11%;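 further: human hepatoma DPX-2 cells expressing full-length human PXR; 0% = DMSO and 100% = reference agonist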
Numbers without * were called inactive; i = inactive; . = not tested or not shown. Hits are enriched below; roughly 3.6% of the tested compounds scored in any of these assays.

SMILES | PolyA inh | Hsp70 act | STAT3 act-1 | PERK inh | AHR activator | HSF1 inhib | STAT3 act-2 | NFkB act STAT3ct | STAT1 act STAT3c | AHR act cf | PXR act counter | others
Cc1cc(NC(=O)NN2CCOCC2)nn1-c1c(Cl)cccc1Cl | -4.2 | . | . | 1.1 | -1.9 | -2.7 | . | . | . | . | .
Cc1cc(=O)[nH]c(SCC(=O)Nc2c(C)n(C)n(-c3ccccc3)c2=O)c1C#N | . | . | . | . | -1.0 | . | . | . | . | . | .
O=C(c1ccc2ccccc2n1)N1CCN(c2ccccc2O)CC1 | 2.6 | 0.8 | 157.3* | 0.3 | 91.8* | 5.6 | 157.6* | 103.2 | 101.7 | 106.5* | 40.3*
Cn1nc(-c2ccc(Cl)cc2)c2cc(C(=O)N3CCN(c4ccccc4)CC3)sc21 | -0.4 | -0.1 | 138.3* | -0.7 | 100.7* | 9.3 | 142.8* | 104.6 | 101.9 | 73.8* | 33.7*
CC1Cc2cc(S(=O)(=O)N3CCCC(C(=O)N4CCCCC4)C3)ccc2N1C(=O)C1CC1 (stereo unspecified) | -18.5 | . | . | . | -0.3 | 1.5 | . | . | . | . | .
COc1ccc(O)c(-c2cc(-c3cccs3)[nH]n2)c1 | 2.6 | -0.1 | 144.1* | -0.8 | 86.5* | 1.8 | 127.9 | 113.0 | 104.8 | 138.5* | 26.3*
CC1=NC(=O)C(N=Nc2cccc(O)c2)N1c1ccccc1 (stereo unspecified) | -8.0 | 0.9 | 185.0* | 0.9 | 28.7 | 23.0 | 186.7* | 105.5 | 120.1 | . | .
O=c1c2ccccc2oc2nc(-c3ccco3)n(-c3ccccc3)c(=O)c12 | 7.6 | -0.1 | 136.2* | 0.1 | 94.6* | 25.0 | 134.8* | 108.5 | 109.1 | 147.6* | 32.7*
c1ccc(-c2cc3c(-n4cccc4)ncnc3o2)cc1 | -27.8 | -0.4 | 150.9* | 0.8 | 85.6* | 0.2 | 160.2* | 112.2 | 112.6 | 105.0* | 23.0*
COc1ccc(N(CC(=O)N2CCOCC2)S(C)(=O)=O)cc1Cl | -7.9 | . | . | . | -3.2 | 0.9 | . | . | . | . | .
CCOc1nc(-c2ccccc2)ncc1Oc1ccccc1 | -0.1 | . | . | . | 6.9 | -1.1 | . | . | . | . | .
COc1ccc(/C=C/C(=O)c2cc(F)ccc2OC(=O)c2ccccc2OC)cc1OC | -6.6 | 9.9* | 156.0* | -1.1 | . | 64.1 | 113.8 | 168.2* | 107.6 | . | . | Hsp70 act DR=i
COc1cccc(/C=N/NC(=O)N/N=C/c2cccc(OC)c2O)c1O | 1.5 | . | . | . | 4.8 | -4.1 | . | . | . | . | .
O=C1NC2=C(CCc3ccccc32)C(c2ccccc2)N1 (stereo unspecified) | -3.9 | -0.3 | 147.7* | -0.1 | 82.5* | 1.1 | 101.1 | 100.2 | 97.9 | 14.5 | 21.6*
CC(C)c1ccc(C2C3=C(COC3=O)Nc3cc4c(cc32)OCO4)cc1 (stereo unspecified) | -12.5 | 1.6 | 151.4* | 2.4 | 3.5 | -1.8 | 107.9 | 137.8* | 116.5 | . | .
Cc1c(C(=O)NCc2ccco2)oc2c(Cl)cccc12 | . | . | . | . | 39.7 | . | . | . | . | . | .
CN(C)c1cc(O)c(C(=S)Nc2ccccc2)c(N(C)C)c1 | 8.2 | -0.4 | 145.5* | -0.3 | 125.5* | 1.0 | 135.8* | 109.7 | 112.8 | 101.9* | 114.6*
Cc1ccc(C(=O)Nc2ccc(C(=O)N/N=C/c3c[nH]c4ccccc34)cc2)cc1 | 2.2 | -0.3 | 147.7* | -1.2 | 20.5 | 7.6 | 122.1 | 96.8 | 97.8 | . | .
O=C(Cc1ccccc1)Nc1nc(-c2cccs2)cs1 | 20.1 | -0.2 | 93.9 | -0.4 | -8.8 | 21.6 | . | . | . | . | .
O=C(COC(=O)/C=C/c1ccccc1[N+](=O)[O-])NC1CC1 | 9.1 | -0.1 | 149.4* | 1.0 | 14.9 | 0.6 | 142.1* | 99.9 | 82.6 | . | .
COc1ccccc1C(=O)Nc1cc2c(ccc3ccccc32)oc1=O | -11.1 | 0.0 | 108.2 | 0.8 | 9.1 | 1.2 | . | . | . | . | .
COc1ccc(Cl)cc1NC(=O)Nc1ccc(Br)cn1 | 1.9 | -0.1 | 159.5* | 0.6 | 29.3 | -4.5 | 143.7* | 101.2 | 89.9 | . | .
O=C(CN1C(=O)c2ccccc2S1(=O)=O)NCCc1ccc(F)cc1 | . | . | . | . | 1.3 | . | . | . | . | . | .
COc1ccccc1Cc1nc(-c2ccc(Br)o2)no1 | 4.9 | -0.3 | 156.2* | -0.1 | 118.9* | 15.2 | 135.9* | 114.2 | 125.7* | 112.8* | 42.9*
COc1cc(OC)cc(-c2c(C#Cc3ccsc3)c3cc(-c4cccc5[nH]cc(C=O)c45)ccc3n2C)c1 | . | . | . | . | 12.4 | . | . | . | . | . | .
SMILES | PolyA inh | Hsp70 act | STAT3 act-1 | PERK inh | AHR activator | HSF1 inhib | STAT3 act-2 | NFkB act STAT3ct | STAT1 act STAT3c | AHR act cf | PXR act counter | others
COc1ccc(OC)c(C(=O)NC(CC(N)=O)c2ccc(NCCN3CCCCC3)c([N+](=O)[O-])c2)c1 (stereo unspecified) | 1.5 | . | . | . | -0.6 | -1.1 | . | . | . | . | .
Cc1ccc(NC(=S)Nc2ccccn2)cc1C | -10.8 | . | . | 0.3 | 32.2 | 25.5 | . | . | . | . | .
COC(=O)c1cccc(Cn2cc([N+](=O)[O-])cn2)c1 | 13.9 | -0.2 | 100.5 | 0.6 | 3.6 | 3.3 | . | . | . | . | .
CCNc1nc(NCC)n2c(SCC(=O)Nc3ccc(NC(C)=O)cc3)nnc2n1 | 1.2 | . | . | . | -1.9 | 3.4 | . | . | . | . | .
Cc1nc2nc(-c3ccccc3)nn2c(C)c1C | 6.6 | . | . | . | 43.3 | 15.8 | . | . | . | . | .
N#Cc1ccc(Oc2cccc3cccnc23)c([N+](=O)[O-])c1 | -3.1 | . | . | . | 9.5 | -1.4 | . | . | . | . | .
Cc1ccc(/C=N/NC(=O)Cc2c[nH]c3ccccc23)c(C)c1 | 6.9 | -0.3 | 141.8* | -0.8 | 20.5 | -4.4 | 129.6 | 100.8 | 90.8 | . | .
Cc1csc(-c2coc3cc(O)cc(C)c3c2=O)n1 | -14.5 | -0.2 | 148.1* | 0.5 | 94.9* | 16.9 | 159.9* | 105.6 | 130.8* | 125.7* | 20.9*
Cc1cc(C)cc(N(CCC#N)C(=O)CSc2n[nH]c(N)n2)c1 | 15.3 | . | . | . | 0.5 | 2.8 | . | . | . | . | .
